Laboratory results reported in ChEMBL document CHEMBL4673198, “Identification of 3-hydroxy-1,2-dimethylpyridine-4(1H)-thione as a metal-binding motif for the inhibition of botulinum neurotoxin A” (RSC Med Chem, 2021).
Calls of active or inactive are those of the source. No cut-off for these calls is given here.

Columns and labels:
Clostridium botulinum [1] = assay: Zinc chelating activity mediated inhibition of Clostridium botulinum BoNT/A1 LC (1 to 425 residues) activity using SNAPtide as substrate at 50 uM incubated with enzyme for 30 mins followed by substrate addition and measured for 20 mins by FRET assay relative to control; settings: time 50.0 min
Summary of the method: (§1)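 Enzyme was truncated BoNT/A1 LC (1–425) at 10 nM final, incubated with compound for 30 min at 25 °C in 40 mM HEPES pH 7.4 with 0.01% Triton X-100. SNAPtide substrate followed at 3.8 µM final. Fluorescence rate (ex 490/em 523 nm) read immediately for 20 min. Technical and experimental triplicate.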

[2] = Zinc chelating activity mediated inhibition of Clostridium botulinum BoNT/A1 LC (1 to 425 residues) activity using SNAPtide as substrate incubated with enzyme for 30 mins followed by substrate addition and measured for 20 mins by FRET assay relative to control; summary of the method: as §1
[3] = Zinc chelating activity mediated inhibition of Clostridium botulinum Hall A hyper BoNT/A1activity assessed as inhibition of BoNT/A1-induced neurotoxicity in hIPSC derived GABA neurons by measuring protection against SNAP-25 cleavage incubated for 30 mins post BoNT/A1 addition and measured at 7 hrs post-toxin addition by Western blot analysis
Clostridium botulinum [4] = assay: Zinc chelating activity mediated inhibition of Clostridium botulinum BoNT/A1 LC (1 to 425 residues) activity using SNAPtide as substrate at 1 mM incubated with enzyme for 30 mins followed by substrate addition and measured for 20 mins by FRET assay relative to control; settings: time 50.0 min; summary of the method: as §1
Clostridium botulinum [5] = assay: Selectivity index, ratio of IC50 for zinc chelation-mediated inhibition of Clostridium botulinum Hall A hyper BoNT/A1 activity assessed as protection against SNAP-25 cleavage in hIPSC-derived GABA neurons to IC50 for zinc chelation-mediated inhibition of Clostridium botulinum BoNT/A1 LC (1 to 425 residues)
[6] = Selectivity index, ratio of IC50 for zinc chelation-mediated inhibition of Clostridium botulinum BoNT/A1 LC (1 to 425 residues) to IC50 for MMP7 (unknown origin); assay type: toxicity
[7] = Selectivity index, ratio of IC50 for zinc chelation-mediated inhibition of Clostridium botulinum BoNT/A1 LC (1 to 425 residues) to IC50 for MMP3 (unknown origin); assay type: toxicity
[8] = Selectivity index, ratio of IC50 for zinc chelation-mediated inhibition of Clostridium botulinum BoNT/A1 LC (1 to 425 residues) to IC50 for MMP13 (unknown origin); assay type: toxicity
Clostridium botulinum [9] = assay: Competitive active site zinc chelating activity mediated inhibition of Clostridium botulinum BoNT/A1 LC (1 to 425 residues) activity at 0.1 to 10 uM using SNAPtide as substrate incubated with enzyme for 30 mins in presence of DCHA followed by substrate addition and measured for 20 mins by FRET assay; settings: dose 0.1-10 µM, time 50.0 min
Summary of the method: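 BoNT/A1 LC (1–425), 10 nM final, preincubated with compound for 30 min at room temperature in 40 mM HEPES pH 7.4 with 0.01% Triton X-100. SNAPtide added to 3.8 µM final. Fluorescence rate (ex 490/em 523 nm) read for 20 min. Technical and experimental triplicate.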

[10] = Selectivity index, ratio of IC50 for zinc chelation-mediated inhibition of Clostridium botulinum BoNT/A1 LC (1 to 425 residues) to IC50 for MMP8 (unknown origin); assay type: toxicity
[11] = Selectivity index, ratio of IC50 for zinc chelation-mediated inhibition of Clostridium botulinum BoNT/A1 LC (1 to 425 residues) to IC50 for MMP2 (unknown origin); assay type: toxicity
[12] = Selectivity index, ratio of IC50 for zinc chelation-mediated inhibition of Clostridium botulinum BoNT/A1 LC (1 to 425 residues) to IC50 for MMP19 (unknown origin); assay type: toxicity
[13] = Selectivity index, ratio of IC50 for zinc chelation-mediated inhibition of Clostridium botulinum BoNT/A1 LC (1 to 425 residues) to IC50 for MMP1 (unknown origin); assay type: toxicity

Cc1c(O)c(=S)ccn1-c1ccc(N2CCOCC2)cc1
inhibition (Clostridium botulinum [1]): 0%

Cc1c(O)c(=S)ccn1CCc1ccc(Cl)cc1
IC50 [2]: 1.9 µM

Cc1c(O)c(=S)ccn1CC12CC3CC(CC(C3)C1)C2
IC50 [2]: 4.9 µM

COc1cccc(CCn2ccc(=S)c(O)c2C)c1
inhibition (Clostridium botulinum [1]): 62%

Cc1c(O)c(=S)ccn1Cc1ccc(-c2ccc3ccccc3c2)cc1
inhibition (Clostridium botulinum [1]): 60%

Cc1c(O)c(=S)ccn1Cc1ccc(-c2ccc(F)cc2)cc1
IC50 [3]: 33 µM | IC50 [2]: 1.4 µM

Cc1c(O)c(=S)ccn1C
inhibition (Clostridium botulinum [4]): > 95%

COc1ccc(Cn2ccc(=S)c(O)c2C)cc1
IC50 [2]: 31.9 µM

Cc1c(O)c(=S)ccn1Cc1ccc(-c2ccc(Cl)cc2)cc1
IC50 [3]: 31 µM | IC50 [2]: 1.3 µM

Cc1ccc(CCn2ccc(=S)c(O)c2C)cc1C
IC50 [2]: 2.8 µM

Cc1c(O)c(=S)ccn1-c1ccc(N)cc1
inhibition (Clostridium botulinum [1]): 16%

Cc1c(O)c(=S)ccn1Cc1ccc(Br)cc1
IC50 [2]: 2.2 µM

Cc1c(O)c(=S)ccn1Cc1cccnc1
inhibition (Clostridium botulinum [1]): 52%

Cc1ccc(CCn2ccc(=S)c(O)c2C)c(C)c1
IC50 [2]: 1.7 µM

Cc1c(O)c(=S)ccn1Cc1ccc(Cl)cc1
IC50 [2]: 11.3 µM

Cc1c(O)c(=S)ccn1-c1ccc(Nc2ccccc2)cc1
inhibition (Clostridium botulinum [1]): 14%

Cc1c(O)c(=S)ccn1CCc1ccccc1
inhibition (Clostridium botulinum [1]): 48%

COc1ccc(CCn2ccc(=S)c(O)c2C)cc1
inhibition (Clostridium botulinum [1]): 57%

Cc1c(O)c(=S)ccn1-c1ccc(F)c(C(F)(F)F)c1
inhibition (Clostridium botulinum [1]): 0%

O=C(O)c1cccc(C(=O)O)n1
inhibition (Clostridium botulinum [4]): > 95%

Cc1c(O)c(=S)ccn1Cc1ccc(-c2ccc3c(c2)OCO3)cc1
IC50 [3]: 51 µM | IC50 [2]: 1.4 µM

Cc1c(O)c(=S)ccn1CCc1ccc(-c2ccccc2)cc1
Ratio IC50 (Clostridium botulinum [5]): 7 | Ratio IC50 [6]: 2 | Ratio IC50 [7]: 2 | Ratio IC50 [8]: 2 | Activity (Clostridium botulinum [9]): Active | Ratio IC50 [10]: 2 | Ratio IC50 [11]: 2 | IC50 [3]: 13 µM | Ratio IC50 [12]: 2 | Ratio IC50 [13]: 2 | IC50 [2]: 1.8 µM

CCn1ccc(=S)c(O)c1C
inhibition (Clostridium botulinum [4]): > 95%

Cc1c(O)c(=S)ccn1Cc1ccc(F)cc1
inhibition (Clostridium botulinum [1]): 64%

COc1cccc(Cn2ccc(=S)c(O)c2C)c1
inhibition (Clostridium botulinum [1]): 65%

Cc1c(O)c(=S)ccn1-c1ccc(F)cc1
inhibition (Clostridium botulinum [1]): 37%

c1cnc2c(c1)ccc1cccnc12
inhibition (Clostridium botulinum [4]): > 95%

Cc1c(O)c(=S)ccn1Cc1ccc([N+](=O)[O-])cc1
IC50 [3]: 100 µM | IC50 [2]: 3 µM

Cc1c(O)c(=S)ccn1CCC12CC3CC(CC(C3)C1)C2
IC50 [2]: > 50 µM

O=C(O)c1ccc2cccc(O)c2n1
inhibition (Clostridium botulinum [4]): > 95%

CCOc1ccc(-n2ccc(=S)c(O)c2C)cc1
inhibition (Clostridium botulinum [1]): 80%

Cc1ccc(Cn2ccc(=S)c(O)c2C)cc1
IC50 [2]: 5 µM

COc1ccccc1Cn1ccc(=S)c(O)c1C
inhibition (Clostridium botulinum [1]): 71%

Cc1c(O)c(=S)ccn1Cc1ccc(-c2ccc(F)c(F)c2)cc1
IC50 [3]: 39 µM | IC50 [2]: 1.8 µM

Cc1c(O)c(=S)ccn1Cc1ccccc1
inhibition (Clostridium botulinum [1]): 55%

Cc1ccc(CCn2ccc(=S)c(O)c2C)cc1
inhibition (Clostridium botulinum [1]): 81% | IC50 [2]: 3.2 µM

Cc1c(O)c(=S)ccn1Cc1ccc(O)cc1
IC50 [2]: > 50 µM

Cc1c(O)c(=S)ccn1Cc1ccc(Cl)cc1Cl
IC50 [2]: > 50 µM

Cc1c(O)c(=S)ccn1CCc1ccc(Cl)cc1Cl
IC50 [3]: 200 µM | IC50 [2]: 1.6 µM

CCc1c(O)c(=S)ccn1CC
inhibition (Clostridium botulinum [4]): > 95%

COc1ccc(-n2ccc(=S)c(O)c2C)cc1OC
inhibition (Clostridium botulinum [1]): 12%

Cc1c(O)c(=S)ccn1-c1cc(C(F)(F)F)cc(C(F)(F)F)c1
inhibition (Clostridium botulinum [1]): 0%
